Columns and labels:
[1] = system: SF-539; assay: Compound was tested for its cytotoxicity against CNS SF-539 Human cancer cell line; type: functional
Summary of the method: (§1)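 GI50 = concentration giving 50% growth inhibition, from a screen of about 55 human cancer cell lines over a 10^-8 to 10^-4 M test range. Values come from two determinations where a population standard deviation is shown, otherwise from single determinations.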

[2] = system: DU-145; assay: Cytotoxicity against prostate DU-145 human cancer cell line.; type: functional; summary of the method: as §1
[3] = target: T1, DNA topoisomerase 1 (Homo sapiens) (UniProt P11387); assay: The activity was examined against DNA topoisomerase I mediated DNA cleavage using 3'-End-labelled 161 BP plasmid DNA. 0 indicates inactive
T1 sequence (whole entry): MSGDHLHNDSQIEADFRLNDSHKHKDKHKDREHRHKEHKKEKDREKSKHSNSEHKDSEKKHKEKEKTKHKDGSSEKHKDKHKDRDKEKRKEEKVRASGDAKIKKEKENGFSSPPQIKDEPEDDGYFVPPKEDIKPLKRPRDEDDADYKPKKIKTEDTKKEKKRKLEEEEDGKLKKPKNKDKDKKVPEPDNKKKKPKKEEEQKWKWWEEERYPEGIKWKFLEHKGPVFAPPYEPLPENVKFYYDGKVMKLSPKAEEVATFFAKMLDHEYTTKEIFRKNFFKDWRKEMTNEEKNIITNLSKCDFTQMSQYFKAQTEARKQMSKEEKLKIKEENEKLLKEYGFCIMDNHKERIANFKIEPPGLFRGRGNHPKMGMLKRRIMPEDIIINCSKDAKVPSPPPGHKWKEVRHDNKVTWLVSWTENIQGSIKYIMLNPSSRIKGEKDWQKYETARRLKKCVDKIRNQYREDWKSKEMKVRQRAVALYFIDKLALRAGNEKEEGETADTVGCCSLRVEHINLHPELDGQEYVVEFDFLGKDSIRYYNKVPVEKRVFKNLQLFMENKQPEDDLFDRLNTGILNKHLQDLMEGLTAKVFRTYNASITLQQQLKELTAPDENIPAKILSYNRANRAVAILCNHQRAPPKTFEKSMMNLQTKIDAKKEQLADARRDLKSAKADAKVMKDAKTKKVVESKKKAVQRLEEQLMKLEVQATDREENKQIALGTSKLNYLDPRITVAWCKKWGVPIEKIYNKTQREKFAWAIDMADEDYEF
Summary of the method: (§2)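 A 161 bp PvuII–HindIII fragment of pBluescript SK(–) was 3'-end-labeled at the HindIII site with [α-32P]dCTP by Klenow fill-in. About 50 000 dpm per reaction was incubated with top1 and drug (0.1–300 μM) at 30 °C for 30 min, then stopped with 0.5% SDS (final). Products were run on 16% polyacrylamide/7 M urea gels at 51 °C and imaged by phosphorimager.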

[4] = system: HOP-62; assay: Cytotoxicity against lung HOP-62 human cancer cell line.; type: functional; summary of the method: as §1
[5] = system: HCT-116; assay: Cytotoxicity against colon HCT116 human cancer cell line.; type: functional; summary of the method: as §1
[6] = system: MDA-MB-435; assay: In vitro cytotoxicity against MDA-MB-435 (Human breast cancer) cell line.; type: functional; summary of the method: as §1
[7] = system: OVCAR-3; assay: Cytotoxicity against ovarian OVCAR-3 human cancer cell line.; type: functional; summary of the method: as §1
[8] = system: SN12C; assay: In vitro cytotoxicity against SN12C (Human renal cancer) cell line.; type: functional; summary of the method: as §1
[9] = system: UACC-62; assay: In vitro cytotoxicity against UACC-62 (Human melanoma) cell line.; type: functional; summary of the method: as §1
[10] = target: T1, DNA topoisomerase 1 (Homo sapiens); assay: The activity was examined against DNA topoisomerase I mediated DNA cleavage using 3'-End-labelled 161 BP plasmid DNA; 0 indicates inactive; summary of the method: as §2
[11] = target: T1, DNA topoisomerase 1 (Homo sapiens); assay: The activity was examined against DNA topoisomerase I mediated DNA cleavage using 3''-End-labelled 161 BP plasmid DNA.+/- indicates less than 20% of the activity of 1 uM camptothecin; summary of the method: as §2
[12] = target: T1, DNA topoisomerase 1 (Homo sapiens); assay: The activity was examined against DNA topoisomerase I mediated DNA cleavage using 3''-End-labelled 161 BP plasmid DNA. +/- less than 20% of the activity 0f 1 uM camptothecin; summary of the method: as §2
[13] = system: MDA-MB-435; assay: Compound was tested for its cytotoxicity against breast MDA-MB-435 Human cancer cell line; type: functional; summary of the method: as §1
[14] = target: T1, DNA topoisomerase 1 (Homo sapiens); assay: The activity was examined against DNA topoisomerase I mediated DNA cleavage using 3''-End-labelled 161 BP plasmid DNA. + indicates between 20 and 50% of the activity of 1 uM camptothecin; summary of the method: as §2
[15] = target: T1, DNA topoisomerase 1 (Homo sapiens); assay: The activity was examined against DNA topoisomerase I mediated DNA cleavage using 3''-End-labelled 161 BP plasmid DNA.+ indicates between 20 and 50% of the activity of 1 uM camptothecin; summary of the method: as §2

Top1 cleavage activity [3]	Top1 cleavage activity [10]	Top1 cleavage activity [11]	Top1 cleavage activity [12]	Compound	GI50 [1] [µM]	GI50 [2] [µM]	GI50 [4] [µM]	GI50 [5] [µM]	GI50 [6] [µM]	GI50 [7] [µM]	GI50 [8] [µM]	GI50 [9] [µM]	GI50 [13] [µM]	Top1 cleavage activity [14]	Top1 cleavage activity [15]
0				O=C1c2ccccc2-c2oc(=O)c3ccccc3c21	> 100	> 100	> 100	> 100	> 100	> 100	> 100	> 100			
0				CCn1c2c(c3ccccc3c1=O)C(=O)c1ccccc1-2											
				O=C(O)CCCn1c2c(c3ccccc3c1=O)C(=O)c1ccccc1-2		48	87	40	> 100	> 100	27	73			
	0			COc1ccc(-n2c3c(c4cc(OC)c(OC)cc4c2=O)C(=O)c2cc4c(cc2-3)OCO4)cc1	> 100	76	20	> 100	> 100	> 100	> 100	> 100			
0				CCCn1c2c(c3ccccc3c1=O)C(=O)c1ccccc1-2											
		+/-		CCN1C(=O)c2cc(OC)c(OC)cc2[C@H]2C(=O)c3cc4c(cc3[C@H]21)OCO4		0.42	0.29	0.29	0.45	0.44		0.18			
			+/-	CCn1c2c(c3cc(OC)c(OC)cc3c1=O)C(=O)c1cc3c(cc1-2)OCO3	2	2.3	2.2	2.6	2.6	3	3.6	2.1			
				CC[n+]1cc2cc(OC)c(OC)cc2c2c1-c1cc3c(cc1C2)OCO3	56	58	22	13	14	1.9	2.7				
0				C=CCN1C(=O)c2cc(OC)c(OC)cc2[C@H]2C(=O)c3cc4c(cc3[C@H]21)OCO4		0.77	0.36	0.34		1.78		0.38	1.4		
				COc1cc2c3c(n(CCCCO)c(=O)c2cc1OC)-c1cc2c(cc1C3=O)OCO2		0.36	0.7	1.4	10	3.7		0.99		20-50% of the activity of 1 uM camptothecin	
				COc1cc2c3c(n(CCCCCO)c(=O)c2cc1OC)-c1cc2c(cc1C3=O)OCO2		5.1	8.7	> 100	> 100	> 100		> 100		20-50% of the activity of 1 uM camptothecin	
				O=C1c2ccccc2-c2c1c1ccccc1c(=O)n2CCCCCO		3.4	4.4	3.9	41	93		14.3		20-50% of the activity of 1 uM camptothecin	
				C=CCn1c2c(c3cc(OC)c(OC)cc3c1=O)C(=O)c1cc3c(cc1-2)OCO3	2.2	3.2	3.4	2.3	5.2	6.6	2.6				20-50% of the activity of 1 uM camptothecin

— ChEMBL document CHEMBL1132570, “Synthesis of cytotoxic indenoisoquinoline topoisomerase I poisons” (1999)
